{"source": "ChEMBL document CHEMBL5705886", "about": "“GSK1070916, a potent Aurora B/C kinase inhibitor with broad antitumor activity in tissue culture cells and human tumor xenograft models” (Mol Cancer Ther, 2009)", "key": {"[1]": {"tested_on": "WiDr", "experiment": "Antiproliferative activity against human WiDr cells assessed as inhibition of cell viability measured for 6 to 7 days by cell titer glo assay", "assay_type": "functional, cell-based"}, "[2]": {"tested_on": "COLO 205", "experiment": "Antiproliferative activity against human COLO 205 cells assessed as inhibition of cell viability measured for 6 to 7 days by cell titer glo assay", "assay_type": "functional, cell-based", "how_it_was_run": "(§1)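 Tumor lines plated in recommended growth media, overnight at 37°C, 5% CO2, then given serial dilutions; a T=0 plate read with CellTiter-Glo at dosing. After 6–7 d of exposure, viability read by CellTiter-Glo luminescence. No-cell wells subtracted, data expressed as % of DMSO control.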"}, "[3]": {"tested_on": "RKO", "experiment": "Antiproliferative activity against human RKO cells assessed as inhibition of cell viability measured for 6 to 7 days by cell titer glo assay", "assay_type": "functional, cell-based", "how_it_was_run": "(§2)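 Cells seeded in recommended growth medium, held overnight at 37°C in 5% CO2, then exposed to serial dilutions of inhibitor for 6–7 d. A time-zero plate was read with CellTiter-Glo at dosing. Luminescent viability read at the end. No-cell wells subtracted as background, data expressed as percent of DMSO control.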"}, "[4]": {"tested_on": "SW-620", "experiment": "Antiproliferative activity against human SW620 cells assessed as inhibition of cell viability measured for 6 to 7 days by cell titer glo assay", "assay_type": "functional, cell-based", "how_it_was_run": "as §2"}, "[5]": {"tested_on": "DLD-1", "experiment": "Antiproliferative activity against human DLD-1 cells assessed as inhibition of cell viability measured for 6 to 7 days by cell titer glo assay", "assay_type": "functional, cell-based", "how_it_was_run": "as §1"}, "[6]": {"tested_on": "MDA-MB-453", "experiment": "Antiproliferative activity against human MDA-MB-453 cells assessed as inhibition of cell viability measured for 6 to 7 days by cell titer glo assay", "assay_type": "functional, cell-based", "how_it_was_run": "(§3)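 Cells seeded in recommended growth medium, incubated overnight at 37°C in 5% CO2, then exposed to serial dilutions of inhibitor for 6–7 d. A parallel plate was read with CellTiter-Glo at compound addition as a T=0 value. The luminescent viability readout had no-cell background subtracted and was expressed as % of DMSO control.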"}, "[7]": {"tested_on": "MX1", "experiment": "Antiproliferative activity against human MX1 cells assessed as inhibition of cell viability measured for 6 to 7 days by cell titer glo assay", "assay_type": "functional, cell-based", "how_it_was_run": "as §3"}, "[8]": {"tested_on": "MCF7", "experiment": "Antiproliferative activity against human MCF7 cells assessed as inhibition of cell viability measured for 6 to 7 days by cell titer glo assay", "assay_type": "functional, cell-based", "how_it_was_run": "as §3"}, "[9]": {"tested_on": "SK-MEL-5", "experiment": "Antiproliferative activity against human SK-MEL-5 cells assessed as inhibition of cell viability measured for 6 to 7 days by cell titer glo assay", "assay_type": "functional, cell-based", "how_it_was_run": "as §2"}, "[10]": {"tested_on": "SW 954", "experiment": "Antiproliferative activity against human SW 954 cells assessed as inhibition of cell viability measured for 6 to 7 days by cell titer glo assay", "assay_type": "functional, cell-based", "how_it_was_run": "as §2"}, "[11]": {"experiment": "Antiproliferative activity against human HuNS1 cells assessed as inhibition of cell viability measured for 6 to 7 days by cell titer glo assay", "assay_type": "functional, cell-based", "how_it_was_run": "as §3"}, "[12]": {"tested_on": "SU-DHL-16", "experiment": "Antiproliferative activity against human SU-DHL-16 cells assessed as inhibition of cell viability measured for 6 to 7 days by cell titer glo assay", "assay_type": "functional, cell-based", "how_it_was_run": "as §2"}, "[13]": {"tested_on": "JM1", "experiment": "Antiproliferative activity against human JM1 cells assessed as inhibition of cell viability measured for 6 to 7 days by cell titer glo assay", "assay_type": "functional, cell-based", "how_it_was_run": "as §3"}, "[14]": {"tested_on": "EB2", "experiment": "Antiproliferative activity against human EB2 cells assessed as inhibition of cell viability measured for 6 to 7 days by cell titer glo assay", "assay_type": "functional, cell-based", "how_it_was_run": "as §1"}, "[15]": {"tested_on": "Raji", "experiment": "Antiproliferative activity against human Raji cells assessed as inhibition of cell viability measured for 6 to 7 days by cell titer glo assay", "assay_type": "functional, cell-based", "how_it_was_run": "as §2"}, "[16]": {"tested_on": "NAMALVA", "experiment": "Antiproliferative activity against human NAMALWA cells assessed as inhibition of cell viability measured for 6 to 7 days by cell titer glo assay", "assay_type": "functional, cell-based", "how_it_was_run": "as §3"}, "[17]": {"tested_on": "NC-37", "experiment": "Antiproliferative activity against human NC-37 cells assessed as inhibition of cell viability measured for 6 to 7 days by cell titer glo assay", "assay_type": "functional, cell-based", "how_it_was_run": "as §3"}, "[18]": {"tested_on": "EB-3", "experiment": "Antiproliferative activity against human EB-3 cells assessed as inhibition of cell viability measured for 6 to 7 days by cell titer glo assay", "assay_type": "functional, cell-based", "how_it_was_run": "as §1"}, "[19]": {"tested_on": "P3HR-1", "experiment": "Antiproliferative activity against human P3HR-1 cells assessed as inhibition of cell viability measured for 6 to 7 days by cell titer glo assay", "assay_type": "functional, cell-based", "how_it_was_run": "as §2"}, "[20]": {"tested_on": "SEM cells", "experiment": "Antiproliferative activity against human SEM cells assessed as inhibition of cell viability measured for 6 to 7 days by cell titer glo assay", "assay_type": "functional, cell-based", "how_it_was_run": "as §2"}, "[21]": {"experiment": "Antiproliferative activity against human Tanoue cells assessed as inhibition of cell viability measured for 6 to 7 days by cell titer glo assay", "assay_type": "functional, cell-based", "how_it_was_run": "as §2"}, "[22]": {"tested_on": "CCRF-SB", "experiment": "Antiproliferative activity against human CCRF-SB cells assessed as inhibition of cell viability measured for 6 to 7 days by cell titer glo assay", "assay_type": "functional, cell-based", "how_it_was_run": "as §1"}, "[23]": {"tested_on": "MV4-11", "experiment": "Antiproliferative activity against human MV4-11 cells assessed as inhibition of cell viability measured for 6 to 7 days by cell titer glo assay", "assay_type": "functional, cell-based", "how_it_was_run": "as §3"}, "[24]": {"tested_on": "HL-60", "experiment": "Antiproliferative activity against human HL-60 cells assessed as inhibition of cell viability measured for 6 to 7 days by cell titer glo assay", "assay_type": "functional, cell-based", "how_it_was_run": "as §3"}, "[25]": {"tested_on": "CCRF-HSB-2", "experiment": "Antiproliferative activity against human HSB-2 cells assessed as inhibition of cell viability measured for 6 to 7 days by cell titer glo assay", "assay_type": "functional, cell-based", "how_it_was_run": "as §3"}, "[26]": {"experiment": "Antiproliferative activity against human CML-T1 cells assessed as inhibition of cell viability measured for 6 to 7 days by cell titer glo assay", "assay_type": "functional, cell-based", "how_it_was_run": "as §1"}, "[27]": {"tested_on": "CTV-1", "experiment": "Antiproliferative activity against human CTV-1 cells assessed as inhibition of cell viability measured for 6 to 7 days by cell titer glo assay", "assay_type": "functional, cell-based", "how_it_was_run": "as §1"}, "[28]": {"tested_on": "A549", "experiment": "Effect on cell cycle distribution in human A549 cells assessed as decrease in 2N DNA content incubated for 24 to 72 hrs by flow cytometry based analysis", "assay_type": "functional", "settings": "dose 2-5000 nM, time 24-72 hrs"}, "[29]": {"tested_on": "A549", "experiment": "Effect on cell cycle distribution in human A549 cells assessed as increase in 4N DNA content at 2 to 5000 nM incubated for 24 to 72 hrs by flow cytometry based analysis", "assay_type": "functional", "settings": "dose 2-5000 nM, time 24-72 hrs"}, "[30]": {"tested_on": "A549", "experiment": "Induction of mitotic alteration in human A549 cells formation of multipolar spindles at 12 to 330 nmol/L incubated for 24 hrs by immunofluorescent microscopy based analysis", "assay_type": "functional, cell-based", "settings": "dose lower […], dose upper 330.0 nmol/L"}, "[31]": {"experiment": "Toxicity in SCID nude mouse xenografted with human HCT-116 cells assessed as drug tolerance at 25 to 100 mg/kg, ip administered once daily for 5 consecutive days with 2 days off scheduled for 3 cycles measured upto 60 days", "assay_type": "organism-based", "settings": "in vivo, 1440 h, dose 25-100 mg/kg, time < 60 day"}, "[32]": {"experiment": "Toxicity in SCID nude mouse xenografted with human COLO 205 cells assessed as drug tolerance at 25 to 100 mg/kg, ip administered once daily for 5 consecutive days with 2 days off scheduled for 2 cycles measured upto 60 days", "assay_type": "organism-based", "settings": "in vivo, 1440 h, dose 25-100 mg/kg, time 60 day"}, "[33]": {"tested_on": "HL-60", "experiment": "Antitumor activity in human HL-60 cells xenografted in SCID mouse assessed as median survival time at 12.5 mg/kg, ip administered once daily for 5 consecutive days with 2 days off scheduled for 2 cycles measured upto 120 days", "assay_type": "functional", "settings": "time <= 120 day"}, "[34]": {"tested_on": "HL-60", "experiment": "Antitumor activity in human HL-60 cells xenografted in SCID mouse assessed as median survival time at 50 mg/kg, ip administered once daily for 5 consecutive days with 2 days off scheduled for 2 cycles measured upto 120 days", "assay_type": "functional", "settings": "time <= 120 day"}, "[35]": {"target": "Aurora kinase B/Inner centromere protein (Homo sapiens, UniProt Q96GD4)", "sequence (Q96GD4 whole entry)": "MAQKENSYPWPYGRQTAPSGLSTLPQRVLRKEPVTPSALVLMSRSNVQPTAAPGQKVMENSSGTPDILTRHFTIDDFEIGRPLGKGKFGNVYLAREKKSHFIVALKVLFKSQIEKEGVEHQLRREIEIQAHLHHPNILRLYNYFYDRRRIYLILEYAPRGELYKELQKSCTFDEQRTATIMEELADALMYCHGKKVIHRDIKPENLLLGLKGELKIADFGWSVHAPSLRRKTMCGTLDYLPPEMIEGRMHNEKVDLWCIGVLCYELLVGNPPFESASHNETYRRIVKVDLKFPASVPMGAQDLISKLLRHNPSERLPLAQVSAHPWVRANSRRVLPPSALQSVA", "sequence (Q9NQS7 whole entry, further chain)": "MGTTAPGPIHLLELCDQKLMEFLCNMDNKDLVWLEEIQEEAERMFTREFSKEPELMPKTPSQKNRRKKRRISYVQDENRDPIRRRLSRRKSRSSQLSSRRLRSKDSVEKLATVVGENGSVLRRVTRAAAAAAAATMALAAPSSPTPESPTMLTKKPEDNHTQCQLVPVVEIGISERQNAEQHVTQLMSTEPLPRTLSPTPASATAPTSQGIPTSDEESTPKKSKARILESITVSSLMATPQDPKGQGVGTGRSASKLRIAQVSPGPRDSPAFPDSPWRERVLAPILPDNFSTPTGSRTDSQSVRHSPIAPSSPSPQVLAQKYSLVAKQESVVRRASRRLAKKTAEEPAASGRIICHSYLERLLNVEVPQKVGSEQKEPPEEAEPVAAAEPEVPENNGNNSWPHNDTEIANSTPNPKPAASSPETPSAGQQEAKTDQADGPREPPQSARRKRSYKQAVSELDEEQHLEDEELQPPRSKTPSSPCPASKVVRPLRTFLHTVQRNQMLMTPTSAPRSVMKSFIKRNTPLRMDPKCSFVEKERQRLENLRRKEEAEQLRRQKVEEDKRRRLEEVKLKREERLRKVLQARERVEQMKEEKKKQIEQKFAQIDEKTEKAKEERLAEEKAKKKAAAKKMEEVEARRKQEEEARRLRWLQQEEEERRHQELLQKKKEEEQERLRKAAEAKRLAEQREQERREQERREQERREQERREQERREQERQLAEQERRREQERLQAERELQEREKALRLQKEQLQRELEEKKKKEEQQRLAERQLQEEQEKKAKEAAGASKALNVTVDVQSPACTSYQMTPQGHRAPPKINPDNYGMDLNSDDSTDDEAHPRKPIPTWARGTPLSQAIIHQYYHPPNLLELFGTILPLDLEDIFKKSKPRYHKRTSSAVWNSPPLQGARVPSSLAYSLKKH", "experiment": "Binding affinity to AurB/INCENP (unknown origin) assessed as inhibition constant", "assay_type": "protein-complex assay"}}, "note": "Activity calls are given as the source filed them. The calls are words filed in the database; no cut-off is given here."}
{"smiles": "CCn1cc(-c2ccnc3[nH]c(-c4cccc(CN(C)C)c4)cc23)c(-c2ccc(NC(=O)N(C)C)cc2)n1", "note": "[GSK-1070916]", "values": [{"measurement": "EC50", "setting": "[1]", "result": 3, "unit": "nM"}, {"measurement": "EC50", "setting": "[2]", "result": 7, "unit": "nM"}, {"measurement": "EC50", "setting": "[3]", "result": 7, "unit": "nM"}, {"measurement": "EC50", "setting": "[4]", "result": 8, "unit": "nM"}, {"measurement": "EC50", "setting": "[5]", "result": 28, "unit": "nM"}, {"measurement": "EC50", "setting": "[6]", "result": 6, "unit": "nM"}, {"measurement": "EC50", "setting": "[7]", "result": 8, "unit": "nM"}, {"measurement": "EC50", "setting": "[8]", "result": 13, "unit": "nM"}, {"measurement": "EC50", "setting": "[9]", "result": 8, "unit": "nM"}, {"measurement": "EC50", "setting": "[10]", "result": 11, "unit": "nM"}, {"measurement": "EC50", "setting": "[11]", "result": 9, "unit": "nM"}, {"measurement": "EC50", "setting": "[12]", "result": 4, "unit": "nM"}, {"measurement": "EC50", "setting": "[13]", "result": 7, "unit": "nM"}, {"measurement": "EC50", "setting": "[14]", "result": 2, "unit": "nM"}, {"measurement": "EC50", "setting": "[15]", "result": 3, "unit": "nM"}, {"measurement": "EC50", "setting": "[16]", "result": 6, "unit": "nM"}, {"measurement": "EC50", "setting": "[17]", "result": 7, "unit": "nM"}, {"measurement": "EC50", "setting": "[18]", "result": 7, "unit": "nM"}, {"measurement": "EC50", "setting": "[19]", "result": 8, "unit": "nM"}, {"measurement": "EC50", "setting": "[20]", "result": 3, "unit": "nM"}, {"measurement": "EC50", "setting": "[21]", "result": 1480, "unit": "nM"}, {"measurement": "EC50", "setting": "[22]", "result": 2, "unit": "nM"}, {"measurement": "EC50", "setting": "[23]", "result": 7, "unit": "nM"}, {"measurement": "EC50", "setting": "[24]", "result": 10, "unit": "nM"}, {"measurement": "EC50", "setting": "[25]", "result": 3, "unit": "nM"}, {"measurement": "EC50", "setting": "[26]", "result": 3, "unit": "nM"}, {"measurement": "EC50", "setting": "[27]", "result": 4, "unit": "nM"}, {"measurement": "Activity", "setting": "[28]", "result": "Active"}, {"measurement": "Activity", "setting": "[29]", "result": "Active"}, {"measurement": "Activity", "setting": "[30]", "result": "Active"}, {"measurement": "Activity", "setting": "[31]", "result": "Non-Toxic"}, {"measurement": "Activity", "setting": "[32]", "result": "Non-Toxic"}, {"measurement": "MST", "setting": "[33]", "result": 44, "unit": "days"}, {"measurement": "MST", "setting": "[34]", "result": 83, "unit": "days"}, {"measurement": "Ki", "setting": "[35]", "result": 0.39, "unit": "nM"}]}
